The source made the active and inactive calls. The calls are words filed in the database; no cut-off is given here.
Columns and labels:
[1] = biological target: Stromelysin-1 (Homo sapiens) (UniProt P08254); assay: Inhibition of MMP3
[2] = biological target: T1, Caspase-1 (Homo sapiens) (UniProt P29466); assay: Inhibition of caspase 1
T1 sequence (whole entry): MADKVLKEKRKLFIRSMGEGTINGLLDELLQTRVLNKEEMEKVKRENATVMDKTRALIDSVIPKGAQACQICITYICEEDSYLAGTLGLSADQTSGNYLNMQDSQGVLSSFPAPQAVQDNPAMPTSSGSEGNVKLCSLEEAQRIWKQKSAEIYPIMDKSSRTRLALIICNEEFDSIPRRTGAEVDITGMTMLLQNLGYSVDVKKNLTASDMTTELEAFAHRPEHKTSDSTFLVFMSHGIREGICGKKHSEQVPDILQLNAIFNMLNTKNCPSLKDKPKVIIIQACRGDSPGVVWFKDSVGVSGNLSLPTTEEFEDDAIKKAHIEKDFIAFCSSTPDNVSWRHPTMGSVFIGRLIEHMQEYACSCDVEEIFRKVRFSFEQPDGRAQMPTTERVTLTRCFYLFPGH

[3] = tested on: NCI-H460; assay: Growth inhibition of human NCI-H460 cells; type: functional, cell-based
Outline: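 Run by the NCI Developmental Therapeutics Program human cancer cell line screen in its single-dose–response format.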

Stromelysin-1 (Homo sapiens), sequence (P08254 100-477 limits assumed): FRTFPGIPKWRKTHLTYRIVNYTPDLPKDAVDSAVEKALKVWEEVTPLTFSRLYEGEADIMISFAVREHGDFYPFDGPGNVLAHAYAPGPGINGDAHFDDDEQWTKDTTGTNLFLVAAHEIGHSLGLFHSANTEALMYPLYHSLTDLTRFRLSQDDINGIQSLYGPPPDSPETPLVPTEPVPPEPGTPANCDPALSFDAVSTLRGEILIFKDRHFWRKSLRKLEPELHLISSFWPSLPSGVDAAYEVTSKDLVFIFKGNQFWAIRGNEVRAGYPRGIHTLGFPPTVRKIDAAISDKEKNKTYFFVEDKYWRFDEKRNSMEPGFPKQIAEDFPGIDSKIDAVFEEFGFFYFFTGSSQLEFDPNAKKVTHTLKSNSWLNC

Row | Structure (SMILES) | Activity [1] | Activity [2] | Activity [3]
1 | C[C@@H]1O[C@@H]2OC(=O)[C@]3(C)C[C@@H]4[C@](C)(C(=O)C=C5C(=CC(=O)OC5(C)C)[C@@]45CO5)[C@H](C1=O)[C@H]23 | Active | Active | Active
2 | C=C1[C@@]2(C)C[C@H]3C(C)=C4CC(=O)OC(C)(C)C4=CC[C@]3(C)[C@]1(C(=O)OC)C(=O)[C@@](C)(O)C2=O | Active | Active | Active

Continued, in another order:

Row | Activity [1] | Activity [2] | Structure (SMILES) | Activity [3]
3 | Active | Active | COC(=O)[C@]12C(=O)[C@H](C)O[C@@H]3OC(=O)[C@](C)(C[C@H]4C(C)=C5CC(=O)OC(C)(C)C5=CC[C@@]41C)[C@@H]32 | 
4 | Active | Active | COC(=O)[C@]12C(=O)[C@H](C)O[C@@H]3OC(=O)[C@](C)(C[C@H]4[C@]5(CO5)C5=CC(=O)OC(C)(C)C5=CC[C@@]41C)[C@@H]32 | 
5 | Active | Active | C=C1[C@@]2(C)C[C@H]3[C@@]4(C)C(=CC[C@]3(C)[C@]1(C(=O)OC)C(=O)[C@@](C)(O)C2=O)C(C)(C)C(=O)C[C@H]4O | 

From ChEMBL document CHEMBL1141337, “The berkeleyacetals, three meroterpenes from a deep water acid mine waste Penicillium” (J Nat Prod, 2007)
